RGS4 pot – potentiators or activators of RGS4 | HEK293 M3R/inducible RGS4, carbachol calcium flux Fluo4; active compounds read low | B-score at 10 µM | 310,000 compounds, 0.92% hits;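 active = B-score of the integrated calcium signal more than 4 SD below the library mean, with starting fluorescence not abnormally high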;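 note: negative B-score means reduced calcium response which marks RGS4 activation or potentiation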
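test system = HEK293 cells with stable M3R and inducible RGS4 | schedule = recording 10 s baseline at 1 Hz, 100 s post-agonist | technique = Fluo4-AM (2 µM) calcium-flux fluorescence, kinetic read | measure = Agonist-evoked peak-minus-minimum fluorescence over baseline, integrated ratio, B score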
MrgX1 allo act – allosterically activates human MrgX1 receptor signaling; Q96LB2; MrgX1-HEK293, Fluo-4 calcium flux, FDSS; active compounds read high; B-score at 10 µM; 310,000 compounds, 0.63% hits; AID 588675;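 active = plate-corrected calcium response at least 3 library SD above typical, normal starting fluorescence, not activating the receptor alone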;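 note: compound read alongside a low EC10 to EC30 dose of BAM8-22 agonist; peak minus trough fluorescence over baseline measured at the second addition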
Target sequence (Q96LB2 whole entry, looked up): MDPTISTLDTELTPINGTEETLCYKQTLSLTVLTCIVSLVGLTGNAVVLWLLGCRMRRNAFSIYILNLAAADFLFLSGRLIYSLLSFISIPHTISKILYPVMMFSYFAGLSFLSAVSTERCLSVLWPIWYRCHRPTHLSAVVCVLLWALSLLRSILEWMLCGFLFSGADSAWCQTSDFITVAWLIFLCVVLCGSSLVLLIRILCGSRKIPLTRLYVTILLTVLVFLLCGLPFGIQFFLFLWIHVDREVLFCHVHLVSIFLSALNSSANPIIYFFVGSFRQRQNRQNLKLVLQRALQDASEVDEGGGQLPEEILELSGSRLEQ
RGS4 inh – inhibitors of human RGS4; B-score at 10 µM; HEK293 M3R/RGS4 inducible, Fluo-4 calcium flux; active compounds read high; triggered by carbachol at its EC20; P49798; 310,000 compounds, 0.45% hits;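 active = B-score, a plate-corrected calcium signal, over three deviations above library mean, with baseline fluorescence within five deviations of library mean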;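 note: RGS4 expression induced by doxycycline in cells with stable M3 receptor; B-score is computed from the integrated fluorescence ratio over baseline after carbachol; higher B-score means a larger calcium signal and so more RGS4 inhibition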
Target sequence (P49798 whole entry, looked up): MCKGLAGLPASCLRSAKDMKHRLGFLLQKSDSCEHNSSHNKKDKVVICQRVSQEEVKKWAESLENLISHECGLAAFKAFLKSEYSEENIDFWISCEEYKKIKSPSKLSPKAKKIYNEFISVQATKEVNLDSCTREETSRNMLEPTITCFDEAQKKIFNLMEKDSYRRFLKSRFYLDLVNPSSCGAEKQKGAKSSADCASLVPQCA
MrgX1 ag – agonists of human MrgX1 receptor; Q96LB2; MrgX1-HEK293 cells, Fluo-4 calcium fluorescence, agonist mode; active compounds read high; B-score at 10 µM; 310,000 compounds, 0.44% hits; AID 588627;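 active = calcium response B-score plate-corrected fluorescence ratio at least 3 library SD, with starting fluorescence B-score inside 5 SD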
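Test system: HEK293 cells stably expressing human MrgX1 receptor; amount: 15,000 cells per well; doses: compound delivered in addition one of three; times: overnight plating before 1 h dye loading; detection: Fluo-4 NW calcium-flux fluorescence, kinetic read; read-out basis: B-scored fluorescence response ratio; controls: positive and negative controls per plate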
MrgX1 antagonist – antagonists of human MrgX1 receptor | B-score at 10 µM | 310,000 compounds, 1.3% hits | MRGX1-HEK293 calcium flux, Fluo-4, BAM8-22 antagonism; active compounds read low | Q96LB2;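 active = calcium-response B-score plate-corrected more than 3 library SD below zero, starting fluorescence within 5 deviations, no agonist response on first addition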;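 note: peak minus trough fluorescence over baseline after final BAM8-22 challenge near maximal dose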
MrgX1 antag conf – reconfirmed antagonist of human MrgX1 receptor signaling; shares compounds with MrgX1 antagonist; MrgX1-HEK293, BAM8-22 calcium flux, Fluo-4; active compounds read low; remaining BAM8-22 calcium response % of control (active compounds read low), % at 10 µM; 2,300 compounds, 19% hits; AID 602420;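 active = remaining agonist calcium response no higher than 100% minus 3 SD of agonist-only control wells, with starting fluorescence near control levels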;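 note: agonist BAM8-22 given at a near maximal EC90 to ECmax level; peak minus minimum fluorescence divided by baseline after agonist addition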
HEK293 Ca flux – MrgX1 antagonist counter-screen hit in parental HEK293 cells. shares compounds with MrgX1 antagonist. Fluo-4 calcium fluorescence, FDSS. fluorescence ratio F(max-min)/F0 at 10 µM. 4,000 compounds, 2% hits;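 active = duplicate-averaged calcium fluorescence ratio at least three times the standard deviation of buffer wells, a nonspecific response in parental cells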
HEK293 Ca counter – activity in parental HEK293 cells without MrgX1. shares compounds with MrgX1 antagonist. parental HEK293 calcium flux, Fluo-4 fluorescence ratio; active compounds read high. fluorescence ratio F(max-min)/F0 at 10 µM. 4,000 compounds, 0.4% hits. AID 624114;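 active = calcium fluorescence ratio, averaged over duplicates, at least 3 SD of the buffer-well ratio, meaning a nonspecific response in receptor-free cells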;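 note: untransfected parental HEK293 lacking MrgX1 used as counterscreen for MrgX1 allosteric activators; fluorescence change taken during the second addition on a kinetic imager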
HEK293 Ca cntr2 – MrgX1 activator counter-screen hit in parental HEK293 cells. shares compounds with MrgX1 antagonist. Fluo-4 calcium fluorescence (FDSS); active compounds read high. fluorescence ratio F(max-min)/F0 at 10 µM. 4,000 compounds, 8.7% hits;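 active = calcium fluorescence ratio at least three times the spread of buffer wells, meaning a non-specific response in parental cells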
Of the large screens only hits and unclear results are named; the others gave an inactive call (follow-up assays come after a bar, where shown). A selection: hits, their analogues and other compounds. The true share with any hit is near 3.5%.

COc1ccc(NC(=O)CSc2ccccc2)c(OC)c1	MrgX1 antagonist -9.1 | MrgX1 antag conf inactive | HEK293 Ca flux inactive | HEK293 Ca counter inactive | HEK293 Ca cntr2 inactive
CCOc1cc(C(=O)Nn2cnnc2)cc(OCC)c1OCC	MrgX1 antagonist -4.6 | MrgX1 antag conf inactive | HEK293 Ca flux inactive | HEK293 Ca counter inactive | HEK293 Ca cntr2 inactive
O=C(c1ccccc1)c1c(O)nc(-c2ccccc2)n(-c2ccccc2)c1=O	MrgX1 antagonist -8 | MrgX1 antag conf inactive | HEK293 Ca flux inactive | HEK293 Ca counter inactive | HEK293 Ca cntr2 inactive
CC(=O)Nc1cccc(-c2nc3ccccc3[nH]2)c1	none
Cc1ccc(Cn2nc(C)c(NC(=O)c3nn(C)cc3Cl)c2C)cc1	MrgX1 antagonist -10 | MrgX1 antag conf inactive | HEK293 Ca flux inactive | HEK293 Ca counter inactive | HEK293 Ca cntr2 inactive
Cc1ccccc1OCc1nc2ccccc2c(=O)n1/N=C/c1c[nH]c2ccccc12	none
CCCOc1ccc(N2CC(C(=O)NCCc3ccc(OC)c(OC)c3)CC2=O)cc1 (stereo not given)	none
COc1ccc(N=Cc2ccc(-c3ccccc3)o2)cc1	MrgX1 antagonist -6 | MrgX1 antag conf inactive | HEK293 Ca flux inactive | HEK293 Ca counter inactive | HEK293 Ca cntr2 inactive
COCCCN1C(=O)c2[nH]nc(-c3ccccc3O)c2C1c1ccc(Cl)cc1 (stereo not given)	MrgX1 antagonist -4.8 | MrgX1 antag conf inactive | HEK293 Ca flux inactive | HEK293 Ca counter inactive | HEK293 Ca cntr2 inactive
CCOC(=O)c1cnc2c(cnn2C)c1NCCC(O)C(F)(F)F (stereo not given)	MrgX1 antagonist -4.76 | MrgX1 antag conf inactive | HEK293 Ca flux inactive | HEK293 Ca counter inactive | HEK293 Ca cntr2 inactive
COc1ccccc1/C=c1\sc2nc(-c3ccco3)nn2c1=O	none
O=[N+]([O-])c1ccccc1/C=N/N1CCN(c2ccc(Cl)cc2)CC1	none
CSc1nc(SCCO)c2sc3nc(-c4ccco4)c4c(c3c2n1)CC(C)(C)OC4	none (no result: MrgX1 allo act, MrgX1 ag, MrgX1 antagonist)
COc1ccc(CC(=O)NC(C)c2ccc(S(N)(=O)=O)cc2)cc1S(=O)(=O)N1CCOCC1 (stereo not given)	MrgX1 antagonist -9.3 | MrgX1 antag conf inactive | HEK293 Ca flux inactive | HEK293 Ca counter inactive | HEK293 Ca cntr2 inactive
CCN(C(=O)CSc1ccc2ccccc2c1)C1CCS(=O)(=O)C1 (stereo not given)	MrgX1 antagonist -4.6 | MrgX1 antag conf inactive | HEK293 Ca flux inactive | HEK293 Ca counter inactive | HEK293 Ca cntr2 inactive
O=C(O)[C@@H]1Cc2ccccc2N1	none
CCOc1ccc(C(=O)Nc2ccccc2N2CCN(C(=O)c3ccccc3)CC2)cc1[N+](=O)[O-]	none
CC(C)(C)SCCNC(=O)CSc1ccccc1	MrgX1 antagonist -5.04 | MrgX1 antag conf 83.7% | HEK293 Ca flux inactive | HEK293 Ca counter inactive | HEK293 Ca cntr2 inactive
CCN(CC)S(=O)(=O)c1ccc(N2CCN(CCOc3ccc(OC)cc3)CC2)nc1	none
NC(=O)c1ccc(NC(=O)C2CCCO2)cc1 (stereo not given)	MrgX1 antagonist -5.9 | MrgX1 antag conf inactive | HEK293 Ca flux inactive | HEK293 Ca counter inactive | HEK293 Ca cntr2 inactive
CC(C)(Cc1cc(CC(C)(C)C(=O)O)cc(C(C)(C)C)c1)C(=O)O	MrgX1 antagonist -7.55 | MrgX1 antag conf inactive | HEK293 Ca flux inactive | HEK293 Ca counter inactive | HEK293 Ca cntr2 inactive
CC(C(=O)N=c1sc2ccccc2n1C)N1C(=O)C2CC=CCC2C1=O (stereo not given)	MrgX1 antagonist -4.7 | MrgX1 antag conf inactive | HEK293 Ca flux inactive | HEK293 Ca counter inactive | HEK293 Ca cntr2 inactive
c1ccc(-n2cnc3cc(NCc4cccs4)ccc32)cc1	none
COc1ccccc1NC(=S)NCCc1c[nH]c2ccccc12	MrgX1 antagonist -5.6 | MrgX1 antag conf inactive | HEK293 Ca flux inactive | HEK293 Ca counter inactive | HEK293 Ca cntr2 inactive
COc1ccc(C(=O)CCN2CCN(c3ccccc3OC)CC2)cc1	none
CCCOc1ccc(N2C(=O)CC(N(CCc3ccccc3)C(=O)c3ccccc3)C2=O)cc1 (stereo not given)	none
CN(C)CCCN(C(=O)c1ccc(S(=O)(=O)N(C)C)cc1)c1nc2cc3c(cc2s1)OCO3	none
CCCCc1nnc(NC(=O)c2ccccc2OCc2c(C)noc2C)s1	none
CCn1c(=NC(=O)CN2C(=O)CCC2=O)sc2c(OC)ccc(OC)c21	MrgX1 antagonist -8.2 | MrgX1 antag conf inactive | HEK293 Ca flux inactive | HEK293 Ca counter inactive | HEK293 Ca cntr2 inactive
CCOC(=O)Cc1nnc(Nc2ccc(C)cc2C)c2ccccc12	none
O=c1[nH]c2ccccc2nc1/C=C/c1ccc(F)cc1	MrgX1 antagonist -8 | MrgX1 antag conf inactive | HEK293 Ca flux inactive | HEK293 Ca counter inactive | HEK293 Ca cntr2 inactive
CSc1nc2ccccc2cc1/C=C(\C#N)c1ccccc1	none
Cc1ccc(-n2[nH]c(C)c(C=Nc3ccc(S(=O)(=O)Nc4nccs4)cc3)c2=O)cc1	none
Cc1cc(NC(=O)CSCC(=O)OC(C)C(=O)c2cc(C)c(C)cc2C)no1 (stereo not given)	none
COc1ccc(-c2cc(-c3ccccc3)nc(-c3ccc4c(c3)NC(=O)CO4)c2)cc1	MrgX1 antagonist -5.86 | MrgX1 antag conf inactive | HEK293 Ca flux inactive | HEK293 Ca counter inactive | HEK293 Ca cntr2 inactive
COc1ccc2c(C)cc(SCC(=O)N3CCOCC3)nc2c1	none
O=C(N/N=C/c1c[nH]c2ccccc12)C1CC1(c1ccccc1)c1ccccc1 (stereo not given)	none
CCOC(=O)COc1cccc2c(=O)n(CC(=O)N3CCCCC3)ccc12	none
CC1(C)CC(=O)C2=C(C1)N(c1ccc(F)cc1)C(=O)CC2c1ccsc1 (stereo not given)	MrgX1 antagonist -5.06 | MrgX1 antag conf inactive | HEK293 Ca flux inactive | HEK293 Ca counter inactive | HEK293 Ca cntr2 inactive
COc1cc(/C=C/C(=O)O)cc(S(=O)(=O)Nc2ccc(F)cc2)c1OC	none
CSc1ccccc1OCc1cc(C(=O)NCCN2CCCC(O)C2)no1 (stereo not given)	none
CCCCn1c(N)c(N(CC(C)C)C(=O)c2cc(S(=O)(=O)N3CCCCC3)ccc2C)c(=O)[nH]c1=O	none
Cc1ccccc1N1C(=O)C2C3C=CC(C2C1=O)N(C)C3=O (stereo not given)	none
CCn1cnc2cc(NCc3ccc(C)cc3)ccc21	MrgX1 antagonist -4.6 | MrgX1 antag conf inactive | HEK293 Ca flux inactive | HEK293 Ca counter inactive | HEK293 Ca cntr2 inactive
